Assay results as given in ChEMBL document CHEMBL1800018, “Discovery of a series of imidazo[4,5-b]pyridines with dual activity at angiotensin II type 1 receptor and peroxisome proliferator-activated receptor-γ” (J Med Chem, 2011).
The source made the active and inactive calls. No cut-off for these calls is given here.

Assays:
[1] = target: T1, Type-1 angiotensin II receptor (Homo sapiens, UniProt P30556); test: Displacement of [125I]Tyr4-Sar1,Ile8-Angiotensin II from human Angiotensin 1 receptor after 60 mins by scintillation counting
T1 sequence (P30556 whole entry): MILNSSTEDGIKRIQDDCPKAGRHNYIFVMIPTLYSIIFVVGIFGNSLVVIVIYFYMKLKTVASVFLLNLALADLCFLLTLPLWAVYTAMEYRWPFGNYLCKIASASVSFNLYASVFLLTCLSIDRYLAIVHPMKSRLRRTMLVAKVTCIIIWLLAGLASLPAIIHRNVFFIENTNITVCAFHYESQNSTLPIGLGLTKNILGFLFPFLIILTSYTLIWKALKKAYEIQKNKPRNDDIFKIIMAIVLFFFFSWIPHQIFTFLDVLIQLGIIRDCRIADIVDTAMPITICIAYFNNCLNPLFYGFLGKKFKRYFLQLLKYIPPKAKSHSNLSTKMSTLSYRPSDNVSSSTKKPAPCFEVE

[2] = target: T2, Peroxisome proliferator-activated receptor gamma (Homo sapiens, UniProt P37231); test: Partial agonist activity at human PPARgamma-LBD/Gal4 DNA binding domain by transactivation assay
T2 sequence (P37231 whole entry): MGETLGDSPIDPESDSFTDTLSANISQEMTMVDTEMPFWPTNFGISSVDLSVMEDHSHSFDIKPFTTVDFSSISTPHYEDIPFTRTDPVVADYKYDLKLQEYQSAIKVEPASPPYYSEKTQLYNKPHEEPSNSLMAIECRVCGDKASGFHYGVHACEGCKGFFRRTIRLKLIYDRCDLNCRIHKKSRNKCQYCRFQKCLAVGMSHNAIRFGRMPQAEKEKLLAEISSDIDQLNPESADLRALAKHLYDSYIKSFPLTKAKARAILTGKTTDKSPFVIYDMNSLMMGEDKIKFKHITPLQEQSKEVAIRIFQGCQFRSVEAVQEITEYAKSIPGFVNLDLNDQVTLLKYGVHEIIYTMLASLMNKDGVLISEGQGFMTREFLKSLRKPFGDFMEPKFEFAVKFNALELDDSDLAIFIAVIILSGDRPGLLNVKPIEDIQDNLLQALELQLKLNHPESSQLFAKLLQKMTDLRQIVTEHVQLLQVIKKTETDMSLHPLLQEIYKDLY

Rattus norvegicus [3] = test: Antidiabetic activity in ZDF rat assessed as blood glucose level at 100 mg/kg, po QD for 40 days (reference value: 771+/-60 mg/dL); type: functional
Rattus norvegicus [4] = test: Antidiabetic activity in ZDF rat assessed as triglyceride level at 100 mg/kg, po QD for 40 days (reference value: 618+/-52 mg/dL); type: functional
Rattus norvegicus [5] = test: Antidiabetic activity in ZDF rat assessed as body weight gain at 100 mg/kg, po QD for 40 days (reference value: 133+/-9 g); type: functional
Procedure, shortened: (§1)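 Male ZDF rats, starting at about 6 weeks old, were dosed orally once daily for 40 days in 1.5% CMC/0.2% Tween 20 suspension, n = 8/group. Body weight was followed over the study. Gain was calculated per animal from day 0 to day 40 and compared with vehicle and pioglitazone (3 mg/kg) groups. Data are mean ± SEM.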

Rattus norvegicus [6] = test: Antidiabetic activity in ZDF rat assessed as adiponectin level at 100 mg/kg, po QD for 40 days (reference value: 11.9+/-1.5 ug/ml); type: functional
Rattus norvegicus [7] = test: Antidiabetic activity in ZDF rat assessed as body weight gain at 100 mg/kg, po QD for 40 days measured on day 32 (reference value: 133+/-9 g); type: functional, organism-based; set-up: dose 100 mg/kg
Rattus norvegicus [8] = test: Antidiabetic activity in ZDF rat assessed as triglyceride level at 3 mg/kg, po QD for 40 days (reference value: 618+/-52 mg/dL); type: functional
Rattus norvegicus [9] = test: Antidiabetic activity in ZDF rat assessed as body weight gain at 3 mg/kg, po QD for 40 days (reference value: 133+/-9 g); type: functional; procedure, shortened: as §1
Rattus norvegicus [10] = test: Antidiabetic activity in ZDF rat assessed as adiponectin level at 3 mg/kg, po QD for 40 days (reference value: 11.9+/-1.5 ug/ml); type: functional
Rattus norvegicus [11] = test: Antidiabetic activity in ZDF rat assessed as body weight gain at 3 mg/kg, po QD for 40 days measured on day 6 (reference value: 133+/-9 g); type: functional, organism-based; set-up: dose 3 mg/kg
Rattus norvegicus [12] = test: Antidiabetic activity in ZDF rat assessed as blood glucose level at 3 mg/kg, po QD for 40 days (reference value: 771+/-60 mg/dL); type: functional

| SMILES | IC50 [1] | EC50 [2] | also measured |
| --- | --- | --- | --- |
| CCc1nc2c(C)cc(C)nc2n1C1CCc2cc(-c3ccccc3-c3nn[nH]n3)ccc21 (racemic) | 96 nM | 574 nM | – |
| CCCc1nc2c(C)cc(-c3nc4ccccc4n3C)cc2n1Cc1ccc(-c2ccccc2C(=O)O)cc1 | – | 1520 nM | Activity (Rattus norvegicus [3]): 510 mg/dL; Activity (Rattus norvegicus [4]): 935 mg/dL; Activity (Rattus norvegicus [5]): 157 g; Activity (Rattus norvegicus [6]): 13.2 µg/mL; Activity (Rattus norvegicus [7]): Active |
| CCc1nc2c(C)cc(CC(C)C)nc2n1[C@H]1CCc2cc(-c3ccccc3C(=O)O)ccc21 | 10.5 nM | 175 nM | – |
| CCc1ccc(CCOc2ccc(CC3SC(=O)NC3=O)cc2)nc1 (stereo unspecified) [PIOGLITAZONE] | – | – | Activity (Rattus norvegicus [8]): 316 mg/dL; Activity (Rattus norvegicus [9]): 269 g; Activity (Rattus norvegicus [10]): 30.5 µg/mL; Activity (Rattus norvegicus [11]): Active; Activity (Rattus norvegicus [12]): 118 mg/dL |
| CCCCc1nc2c(C)cc(C)nc2n1C1CCc2cc(-c3ccccc3-c3nn[nH]n3)ccc21 (racemic) | 238 nM | 2200 nM | – |
| CCc1c(C)nc2c(nc(CC)n2[C@H]2CCc3cc(-c4ccccc4-c4nnn[nH]4)ccc32)c1C | 15.7 nM | 1340 nM | – |
| CCc1nc2c(C)cc(Cc3ccccc3)nc2n1[C@H]1CCc2cc(-c3ccccc3-c3nnn[nH]3)ccc21 | 5.2 nM | – | – |
| CCc1nc2c(C)cc(C)nc2n1Cc1ccc(-c2ccccc2-c2nnn[nH]2)cc1 [L-158809] | – | > 20000 nM | – |

The next lines start with results.

| IC50 [1] | EC50 [2] | SMILES | also measured |
| --- | --- | --- | --- |
| 3.5 nM | 89 nM | Cc1cc(CC(C)C)nc2c1nc(C(C)C)n2[C@H]1CCc2cc(-c3ccccc3-c3nnn[nH]3)ccc21 | – |
| 13.3 nM | 1320 nM | CCCc1nc2c(C)cc(C)nc2n1[C@H]1CCc2cc(-c3ccccc3-c3nnn[nH]3)ccc21 | – |
| 16.9 nM | 264 nM | CCc1cc(C)c2nc(C(C)C)n([C@H]3CCc4cc(-c5ccccc5-c5nnn[nH]5)ccc43)c2n1 | – |
| 748 nM | 165 nM | CCc1nc2c(CC(C)C)cc(C)nc2n1[C@H]1CCc2cc(-c3ccccc3-c3nnn[nH]3)ccc21 | – |
| 10.2 nM | 295 nM | Cc1cc(C)c2nc(C(C)C)n([C@H]3CCc4cc(-c5ccccc5-c5nnn[nH]5)ccc43)c2n1 | – |
| 6.8 nM | 494 nM | CCc1cc(C)c2nc(CC)n([C@H]3CCc4cc(-c5ccccc5-c5nnn[nH]5)ccc43)c2n1 | – |
| 661 nM | 2620 nM | CCc1nc2c(C)cc(C)nc2n1[C@@H]1CCc2cc(-c3ccccc3-c3nnn[nH]3)ccc21 | – |
| 8.2 nM | 762 nM | Cc1cc(C)c2nc(C3CC3)n([C@H]3CCc4cc(-c5ccccc5-c5nnn[nH]5)ccc43)c2n1 | – |
| 7.6 nM | 591 nM | CCc1nc2c(C)cc(C)nc2n1[C@H]1CCc2cc(-c3ccccc3-c3nnn[nH]3)ccc21 | – |
| 202 nM | 1820 nM | CCc1nc2c(C)c(C)c(C)nc2n1[C@H]1CCc2cc(-c3ccccc3-c3nnn[nH]3)ccc21 | – |
